bCat KO growth: beta-catenin-lacking colon tumor cell growth suppression. HCT116 beta-catenin knockout viability, CellTiter-Glo, 60 h; active compounds read low. viability, % at 10 µM. 1.5% of 140,000 active. AID 818;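 active means viability at or under a set limit, the compound median less 4 SD, cut at about 6% in these data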;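 further: 0% = Hyamine 1622 control at 20 µM and 100% = untreated cell control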
Dynein cargo inh: dynein cargo transport inhibition; z-score, hits read low; 0.47% of 220,000 active; 3617.4 mouse cells, GR-EGFP nuclear translocation imaging; test concentration mostly 20 µM; stimulated with dexamethasone, 1 µM; active compounds read low; AID 1381;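 active means plate z-score of nuclear minus cytoplasmic receptor signal below a set negative limit, without overly bright fluorescence or cell loss, cut at about -3.5 in these data, passing the limit was not always enough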;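 further: z-score of nuclear minus cytoplasmic ring GR-EGFP intensity difference per well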
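Also added – dexamethasone, 1.0 µM final · Buffer or medium – tet-free, stripped-serum medium · Schedule – induction 48 h, compound 1 h, agonist 30 min · Detection – formaldehyde fixation, Hoechst nuclear stain, 10x automated fluorescence imaging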
Autophagy HCS: autophagy modulation, high-content screen | 0.98% of 190,000 active | calls only at 10 µM (by protocol) | MEF GFP-LC3 puncta imaging; test concentration mostly 10 µM;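 active means percentage of spot-positive cells more than 3 SD above its plate mean, without a fluorescence outlier flag or 80% toxicity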;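 further: spot-positive cell cutoff set from DMSO-treated cells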
PTEN del growth: suppresses growth of cells with PTEN deletion; 1.2% of 140,000 active; viability, % at 10 µM; HCT116 PTEN-null viability, CellTiter-Glo, 60 h; active compounds read low;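 active means viability at or below a set limit, 4 SD under the median of all tested compounds, cut at about 3.7% in these data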;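 further: PTEN knockout HCT116 line with beta catenin targeted HCT116 as companion control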
L major viab: reduces viability of Leishmania major promastigotes. AID 1063. inhibition, % at 10 µM. resazurin fluorescence viability. 9% of 200,000 active; in the data active means inhibition above about 50%;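 further: promastigotes grown with compound for 44 hours at 28 °C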
L major 1uM: L. major promastigote growth inhibition, 1 uM repeat; shares compounds with L major viab; resazurin fluorescence, 48 h; inhibition, % at 1 µM; 13% of 1,100 active; AID 1258;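 active means inhibition above about 50% in both repeat tests, limit read from the data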
Dynein confirm: dynein cargo transport inhibition, confirmation; shares compounds with Dynein cargo inh; 3617.4 GR-EGFP nuclear translocation imaging, dexamethasone-induced; calls only at 20 µM; 69% of 1,000 active; AID 463116;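 active means inhibition of receptor movement into the nucleus at or above a set limit in both runs, with normal cell brightness and cell count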;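 further: dexamethasone at 1 µM final in well for 30 min; nuclear minus cytoplasmic GR-EGFP mean intensity difference in channel 2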
An asterisk follows results filed as active; i = inactive; ? = inconclusive; · = not tested or not shown; + = active, no number. Sampled rows, rich in hits. Any-hit rate of the full collection: about 9.2%.

SMILES	bCat KO growth	Dynein cargo inh	Autophagy HCS	PTEN del growth	L major viab	L major 1uM	others
COc1cccc2c1C(CO)N1C(C#N)C3CC(C(=O)O)C(C1C2)N3C (stereo not drawn)	·	-0.18	·	·	·	·
Cc1ccc2cc(CN(Cc3ccco3)C(=S)NCC3CCCO3)c(=O)[nH]c2c1 (stereo not drawn)	·	1.1	i	·	12	·
COCC1CCN(Cc2nc(-c3ccc4c(c3)OCO4)no2)C1 (stereo not drawn)	·	0.054	i	·	34	·
COc1c(/C=N/Nc2ccc([N+](=O)[O-])cc2[N+](=O)[O-])c(C)nn1-c1ccccc1	65	-0.043	i	75	1	·
COC(=O)[C@@H]1CC[C@H](C)[C@@H](c2ccc(C)cc2)N1C(=O)c1ccc(/C=N/OCC[C@@H]2C=C[C@H](OC(C)=O)[C@@H](COC(C)=O)O2)cc1	74	0.95	i	71	96*	-17
Nc1c(C(=O)C2CC2)sc2nc(-c3ccccc3)cc(C(F)(F)F)c12	82	-6.1	?	77	1	·	Dynein confirm=i
CCOC(=O)c1[nH]ncc1CN1CCN(Cc2ccccc2)C(CCO)C1 (stereo not drawn)	·	-0.018	i	·	-1	·
CCCC(=O)N(CC(=O)Nc1sc(C)c(C)c1C(N)=O)Cc1ccccc1	·	-0.5	i	·	-5	·
COc1ccc(C(=O)NCC2OCCc3ccccc32)c(O)c1 (stereo not drawn)	98	-0.33	i	98	53*	-6
CCCN1C(=O)/C(=C\c2ccncc2)SC1=Nc1ccccc1	68	-4.4*	i	65	44	·	Dynein confirm=i
O=S(=O)(c1ccccc1)c1ncc(C(F)(F)F)cc1Cl	·	-6.4*	i	·	72*	39	Dynein confirm=+
COc1ccc(NC(=O)Nc2cccc([N+](=O)[O-])c2)cc1Cl	5.0*	0.074	i	4	98*	-3
Cc1ccc(S(=O)(=O)N(C)C)cc1NC(=O)C1CCCCC1	·	0.32	·	·	·	·
CCOn1c(=O)c(-c2ccc(OC)c(OC)c2)[n+]([O-])c2ccccc21	101	-3.7*	i	101	2	·	Dynein confirm=i
Cc1cc(O)c(-c2cc(C(=O)NCc3ccc4c(c3)OCO4)[nH]n2)cc1C	92	-0.14	i	100	0	·
Cc1nc2ccccc2n1/C(=N\S(=O)(=O)c1ccccc1)c1ccccc1	89	-0.57	i	92	-3	·
CCCCNC1C(CC)C(CCC)C(C#N)(C#N)C1(C#N)C#N (stereo not drawn)	78	-3.6*	i	76	14	·	Dynein confirm=+
Cc1cc(/C=C2\Sc3ccccc3N2C)cc(C)[n+]1CC1CCCO1 (stereo not drawn)	·	-5.6	+	·	101*	101*	Dynein confirm=i
COc1ccc(C2=NNC(c3cccs3)=Nc3ccc(OC)cc32)cc1	89	-0.29	i	87	10	·
O=C(Nc1cc(C(F)(F)F)ccc1N1CCOCC1)c1cccs1	80	-0.79	i	76	-1	·
Cc1ccccc1-n1sc2cc(F)ccc2c1=O	·	-4.8*	i	·	80*	-21	Dynein confirm=+
Cc1ccc(C(C[N+](=O)[O-])n2nc(C)cc2C)cc1 (stereo not drawn)	3.9*	-5.3*	i	1.9*	100*	36	Dynein confirm=i
Nc1nc2n(n1)C(c1ccccc1)CC(c1ccc(F)cc1)N2 (stereo not drawn)	85	0.12	·	88	-5	·
O=C(NNC(=O)C1CCN(c2ncccn2)CC1)c1ccc(Cl)cc1	·	2.5	i	·	-4	·
C=C(CC)C(=O)c1ccc(OCC(=O)O)c(Cl)c1Cl	72	-3.7*	i	72	11	·	Dynein confirm=+
SMILES	bCat KO growth	Dynein cargo inh	Autophagy HCS	PTEN del growth	L major viab	L major 1uM	others
Cc1cc(N2CCN(c3cccc(C)c3C)CC2)nc(-c2ccccc2)n1	82	-0.26	i	82	-2	·
Oc1ccc(/C=N\Nc2cc(N3CCOCC3)nc(N3CCOCC3)n2)c(O)c1	86	-2.1	i	92	-4	·
O=c1[nH]c(=O)c2cc([N+](=O)[O-])cc([N+](=O)[O-])c2[nH]1	·	0.97	i	·	91*	13
O=C1CCC(C(=O)N2CCC(CO)(Cc3ccc(Cl)cc3)CC2)=NN1	·	-0.63	i	·	-8	·
Cc1onc(-c2c(Cl)cccc2Cl)c1CO/N=C(\C#N)c1c(Cl)cccc1Cl	·	-1.1	·	·	·	·
O=c1c2ccccc2sn1-c1ccccc1	10	-5.2*	i	47	100*	-5	Dynein confirm=+
Nc1nc2ccc(S(=O)(=O)N3CCCCC3)cc2s1	91	-4.1*	i	83	14	·	Dynein confirm=i
CN(C)S(=O)(=O)c1cccc(-n2sc3ccccc3c2=O)c1	·	-3.6*	i	·	55*	-4	Dynein confirm=i
CCOC(=O)c1cc(-c2ccccc2)sc1NC(=O)CN1C(=O)NC(CC)(c2ccc(F)cc2)C1=O (stereo not drawn)	63	0.07	i	60	28	·
Clc1ccc(-c2nnc(Sc3nc4ccccc4o3)c3ccccc23)cc1	19	-4.1*	i	26	90*	7	Dynein confirm=+
O=[N+]([O-])c1ccc(N/N=C/c2c[nH]c3ccccc23)cc1	70	-8.4	+	70	98*	-18	Dynein confirm=+
CC(=O)/C=C/n1c(=S)oc2ccccc21	5.3*	-4.1*	+	5	100*	18	Dynein confirm=+
Cc1ccccc1-n1nnnc1Sc1nnnn1-c1ccccc1	2.0*	-5.1*	i	1.3*	100*	19	Dynein confirm=+
O=[N+]([O-])c1ccc(N2CCN(c3ccc(Cl)nn3)CC2)cc1NC1CC1	·	-8.4	i	·	-2	·	Dynein confirm=i
CC(NC(=O)COc1ccccc1F)C1CC2CCC1C2 (stereo not drawn)	·	0.76	i	·	0	·
CCCN1C=CC(=C/C=C(\C#N)C(=O)OCC)C=C1	92	-0.75	i	99	-5	·
Cc1csc(NC(=O)CSc2nnc(-c3ccc(S(=O)(=O)N4CCCC4)cc3)o2)n1	72	-0.31	i	73	99*	-3
O=C(CCC(=O)N(Cc1ccco1)C(C(=O)NC1CCCC1)c1ccncc1)Nc1cccnc1 (stereo not drawn)	106	-0.87	i	98	-9	·
O=c1[nH]sc2ccccc12	·	-3.8*	i	·	67*	31	Dynein confirm=+
CN(Cc1ccccc1)S(=O)(=O)c1cccc2nsnc12	·	0.31	i	·	-2	·
COC(=O)c1cc(NC(=O)c2ccccc2)c(=O)oc1/C=C/Nc1ccc(Oc2ccccc2)cc1	·	-7.6	i	·	24	·	Dynein confirm=i
Cn1nc([N+](=O)[O-])nc1Sc1nnc(-c2ccccc2)o1	3.4*	-3.7*	i	2.6*	99*	-2
COc1ccc(C(=O)/C=C(/C)N(C)C)cc1	102	-0.54	i	96	-5	·
Clc1ccc(N=c2ssnc2Cl)nc1	·	-3.5*	i	·	-10	·	Dynein confirm=i

High-throughput results (PubChem)
